EBI2 block: blocks human EBI2 receptor beta-arrestin signaling | hit rate 0.81% among 360,000 | inhibition, % at 5 µM | EBI2 beta-arrestin recruitment, luminescence, 7a,25-OHC stimulated | P32249; in the data active means inhibition above about 38%;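 further: enzyme fragment complementation signal reports receptor beta-arrestin coupling in cells; 0% = agonist plus DMSO wells and 100% = wells without agonist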
Target sequence (P32249 whole entry, looked up, the tested form may be a part): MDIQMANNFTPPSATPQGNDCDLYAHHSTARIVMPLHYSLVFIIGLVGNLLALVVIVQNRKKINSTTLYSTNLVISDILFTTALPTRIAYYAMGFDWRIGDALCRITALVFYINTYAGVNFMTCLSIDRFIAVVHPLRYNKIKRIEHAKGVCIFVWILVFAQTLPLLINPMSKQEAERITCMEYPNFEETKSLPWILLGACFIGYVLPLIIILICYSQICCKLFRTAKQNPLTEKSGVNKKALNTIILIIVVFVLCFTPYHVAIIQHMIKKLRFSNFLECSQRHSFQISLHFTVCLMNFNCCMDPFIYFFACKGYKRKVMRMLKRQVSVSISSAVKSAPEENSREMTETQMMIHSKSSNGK
CCR6 antag: blocks CCL20-driven beta-arrestin recruitment at human CCR6; inhibition, % at 20 µM; P51684; AID 493098; hit rate 0.49% among 340,000; CHO-K1 CCR6 PathHunter beta-arrestin, luminescence, CCL20-stimulated;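 active means compounds whose inhibition of the agonist-driven luminescence signal at 20 µM reaches about 50%, limit read from the data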;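 further: cells stimulated with CCL20 at 14 nM final; plate controls were DMSO with CCL20 for no effect and DMSO without agonist for full effect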
APJ antagonist: APJ receptor antagonism; CHO-K1 APJ beta-arrestin complementation, luminescence; inhibition, % at 20 µM; hit rate 0.32% among 330,000; AID 2521;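 active means inhibition above about 40% at 20 µM, limit read from the data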;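 further: cells challenged with 10 nM apelin-13 agonist together with compound; plate controls were apelin-13 plus DMSO wells for no effect and DMSO wells lacking apelin-13 for full effect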
CXCR6 block: CXCR6 (human) receptor inhibition | CHO-K1 PathHunter CXCR6 beta-arrestin, luminescence | inhibition, % at 20 µM | hit rate 0.36% among 360,000; in the data active means inhibition above about 34%, passing the limit was not always enough;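 further: antagonist mode with CXCL16 agonist at 10 nM final; 0% = 10 nM CXCL16 with DMSO and 100% = unstimulated wells without agonist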
Target sequence (O00574 whole entry, looked up): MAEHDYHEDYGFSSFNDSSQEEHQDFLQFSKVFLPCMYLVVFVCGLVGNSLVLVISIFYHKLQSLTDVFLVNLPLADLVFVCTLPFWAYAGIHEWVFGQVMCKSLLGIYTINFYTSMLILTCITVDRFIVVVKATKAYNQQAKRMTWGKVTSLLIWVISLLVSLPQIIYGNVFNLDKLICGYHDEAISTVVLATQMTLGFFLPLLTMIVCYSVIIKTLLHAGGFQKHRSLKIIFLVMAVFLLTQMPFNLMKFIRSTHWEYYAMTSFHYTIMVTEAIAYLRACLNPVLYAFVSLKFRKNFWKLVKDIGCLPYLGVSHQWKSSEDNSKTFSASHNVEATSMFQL
APJ ag: agonists of human APJ apelin receptor. CHO-K1 APJ PathHunter beta-arrestin, luminescence; 0% DMSO wells, 100% apelin. hit rate 0.11% among 330,000. activation, % at 20 µM. P35414;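 active means activation more than six SD over the plate average, tested at 20 µM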;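 further: 0% = DMSO alone and 100% = apelin-13 at 10 nM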
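Assay system – PathHunter CHO-K1 APJ (AGTRL-1) beta-arrestin reporter cells · Compound – one dose, 20 µM compound, 1% DMSO · Timing – compound 90 min 25 °C, reagent 1 h · Measured by – luminescence from split beta-galactosidase complementation, Galacton Star/Emerald II substrate · Measure – beta-arrestin recruitment to APJ as agonist activity, luminescent signal · Benchmarks – DMSO vs Apelin-13 10 nM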
APJ antag confirm: confirmation of human APJ apelin receptor antagonists. shares compounds with APJ antagonist. inhibition, % at 20 µM. hit rate 66% among 950. APJ beta-arrestin recruitment, luminescence, antagonist mode; in the data active means inhibition above about 50%
* = called active by the depositor. Sampled rows, rich in hits. Any-hit rate of the full collection: about 1.5%.

How did CCCS(=O)(=O)N1CCN(C(=O)c2cccnc2)CC1 do in these assays?
EBI2 block: -9.9; CCR6 antag: -11.3; APJ antagonist: 12.0; CXCR6 block: -6.0; APJ ag: 1.3

Results for O=C1c2cc(CO)cc(O)c2C(=O)c2c(O[C@@H]3OC(CO)[C@@H](O)[C@@H](O)[C@@H]3O)cccc21 (stereo not given in full) ?
EBI2 block: -21.8; CCR6 antag: -5.3; APJ antagonist: -175.9; CXCR6 block: -2.1; APJ ag: -3.9

What do the screens show for `CCOc1ccc(CCN2C(=O)C(=O)N([C@@H](Cc3ccccc3)CN3CCC[C@H]3CN3C(=O)C(=O)NC[C@@H]3CC(C)C)C[C@@H]2Cc2ccc(O)cc2)cc1`?
EBI2 block: 5.7; CXCR6 block: 14.2

How did COc1cc(O)c2c(c1)COC2=O do in these assays?
EBI2 block: -4.3; CCR6 antag: -15.2; APJ antagonist: 43.6*; CXCR6 block: 5.6; APJ ag: 2.4; APJ antag confirm: 25.2

How did O=C1OCC(CO)(CO)N=C1NNc1ccc(Cl)c(Cl)c1 do in these assays?
EBI2 block: 7.1; CCR6 antag: 35.1; APJ antagonist: 55.4*; CXCR6 block: 24.3; APJ ag: -9.2; APJ antag confirm: 67.1*

What do the screens show for `O=C(NNc1ccc(O)cc1)c1ccc(Br)cc1`?
EBI2 block: 59.1*; CCR6 antag: 101.3*; APJ antagonist: 86.0*; CXCR6 block: 70.2*; APJ ag: -15.3; APJ antag confirm: 139.5*

Results for O=c1cc2oc3cc(O)c(O)cc3c(-c3ccccc3[N+](=O)[O-])c-2cc1O ?
EBI2 block: 10.3; CCR6 antag: 78.2*; APJ antagonist: 60.9*; CXCR6 block: 58.5*; APJ ag: -11.5; APJ antag confirm: 105.4*

Results for CC1(C)N=C(N)N=C(N)N1c1ccc(CCCCc2ccccc2)cc1 ?
EBI2 block: -13.7; CXCR6 block: -2.3

Results for CCO[C@H]1C[C@@H](c2ccc(CC)cc2)N(S(=O)(=O)c2ccc(C)cc2)C2CC(c3ccc(CC)cc3)N(S(=O)(=O)c3ccc(C)cc3)CC21 (stereo not given in full) ?
EBI2 block: 4.5

How did CCN(CC(=O)Nc1ccccc1C(F)(F)F)C(=O)c1ccccc1Cc1ccccc1 do in these assays?
EBI2 block: -0.3; CCR6 antag: 19.0; APJ antagonist: 9.3; CXCR6 block: 0.3; APJ ag: -7.1

How did Cc1ccc(C(=O)NCCc2ccc(S(=O)(=O)N3CCCC3)cc2)cc1 do in these assays?
EBI2 block: 6.1; CCR6 antag: 5.1; APJ antagonist: -13.5; CXCR6 block: -6.8; APJ ag: -1.4

Results for O=C1c2ccccc2-c2nnc(-c3ccccc3)cc21 ?
EBI2 block: 69.8*; CCR6 antag: 55.5*; APJ antagonist: 53.4*; CXCR6 block: 28.9; APJ ag: -13.0; APJ antag confirm: 142.6*

How did COc1cccc2sc(Nc3nc(-c4ccccn4)cs3)nc12 do in these assays?
EBI2 block: 85.9*; APJ antagonist: 52.4*; CXCR6 block: 37.2; APJ ag: -7.1; APJ antag confirm: 23.5

What do the screens show for `CCOC(=O)c1c(C)nc2sc(C(=O)Nc3ccccc3)c(N)c2c1-c1ccc(OC)cc1`?
EBI2 block: 36.8; CCR6 antag: -2.6; APJ antagonist: 41.0*; CXCR6 block: 10.4; APJ ag: -6.5; APJ antag confirm: 23.3

How did Clc1ccc(-c2nc3c4ccccc4ccn3c2Cc2ccsc2)cc1 do in these assays?
EBI2 block: 19.9; CXCR6 block: 12.2

What do the screens show for `O=C(NNC1=C(C(=O)C(F)(F)F)CCC1)c1ccccc1O`?
EBI2 block: 8.2; CCR6 antag: -6.2; APJ antagonist: -0.8; CXCR6 block: 7.4; APJ ag: -5.4

How did C[C@@H]1Cc2[nH][nH]c(=O)c2[C@H](C)O1 do in these assays?
EBI2 block: -2.4; CXCR6 block: 2.2

How did COc1cc(/C=N/NC(=O)c2ccc(NC(=O)C3CCCCC3)cc2)ccc1O do in these assays?
EBI2 block: 0.1; CCR6 antag: -2.2; APJ antagonist: 48.1*; CXCR6 block: -21.4; APJ ag: -0.8; APJ antag confirm: 6.0

Results for O=[N+]([O-])c1ccc(NNC(=S)Nc2ccccc2)cc1 ?
EBI2 block: 7.7; CCR6 antag: 67.3*; APJ antagonist: 43.3*; CXCR6 block: 38.0; APJ ag: -11.0; APJ antag confirm: 98.7*

What do the screens show for `COc1ccc(C(=O)/C=C/C(=O)N(CC(=O)NC2CCCCC2)CC2CCCO2)c(O)c1` (stereo not given)?
EBI2 block: 6.0; CCR6 antag: 86.7*; APJ antagonist: 55.7*; CXCR6 block: 68.3*; APJ ag: -3.6; APJ antag confirm: 109.6*

How did COCOc1ccc(-c2ncc(OCCN3CCCC3=O)nc2NC(=O)c2cc3ccccc3s2)cc1 do in these assays?
EBI2 block: -0.2; CXCR6 block: 8.0

Results for O=C(Nc1cccc([N+](=O)[O-])c1)Nc1cccc([N+](=O)[O-])c1 ?
EBI2 block: 8.0; CCR6 antag: 35.8; APJ antagonist: 16.1; CXCR6 block: 23.3; APJ ag: -4.3

Results for Cc1ccc(NC(=O)C2(C)CCN2C(=O)C2CCCCC2)cc1C (stereo not given) ?
EBI2 block: 6.3; CXCR6 block: -4.7

Results for CCCOc1cccc(-c2cc(C(=O)N/N=C/c3cccnc3)c3ccccc3n2)c1 ?
EBI2 block: 0.6; CCR6 antag: -5.8; APJ antagonist: -45.7; CXCR6 block: 10.2; APJ ag: 2.5

Results for CC1(C(=O)Nc2cnc3ccccc3c2)CCN1Cc1ccc(-c2ccccc2)o1 (stereo not given) ?
EBI2 block: 0.9; CXCR6 block: -14.3

Results for COc1ccc(Cl)cc1C(=O)NNC(=S)NC(=O)c1ccc(F)c(F)c1 ?
EBI2 block: 4.8; CCR6 antag: 46.9; APJ antagonist: 40.2*; CXCR6 block: 27.8; APJ ag: -5.6; APJ antag confirm: 11.6

Results for Cc1cc(NC(=O)c2ccc(F)cc2F)n(-c2nc3ccccc3[nH]2)n1 ?
EBI2 block: 0.4; CCR6 antag: -2.1; APJ antagonist: 42.8*; CXCR6 block: -13.3; APJ ag: -4.7; APJ antag confirm: 9.2

What do the screens show for `COc1ccc(Cc2nc3ccc(C(=O)N(C)Cc4nccn4C)cc3o2)cc1`?
EBI2 block: -7.6; CXCR6 block: -5.3

What do the screens show for `COc1ccc(NS(=O)(=O)c2cc([N+](=O)[O-])ccc2N/N=C\c2c(C)[nH]c3ccccc23)cc1`?
EBI2 block: 19.6; CCR6 antag: 41.1; APJ antagonist: 74.9*; CXCR6 block: 35.9; APJ ag: -19.2; APJ antag confirm: 99.4*

How did Cn1c(O)c(N=Nc2nc(-c3ccccc3)cs2)c2ccccc21 do in these assays?
EBI2 block: 25.7; CCR6 antag: 60.7*; APJ antagonist: 50.0*; CXCR6 block: 33.8; APJ ag: -7.0; APJ antag confirm: 61.6*

How did COC(=O)c1ccc(N2NC(=O)/C(=C/c3cc(OC)c(O)c(OC)c3)C2=O)cc1 do in these assays?
EBI2 block: -8.6; CCR6 antag: 49.1; APJ antagonist: 44.9*; CXCR6 block: 38.7; APJ ag: -8.3; APJ antag confirm: 33.5

How did COc1ccc(-c2nnc3n2N=C(C)CS3)cc1 do in these assays?
EBI2 block: -11.0; CCR6 antag: 6.0; APJ antagonist: -11.0; CXCR6 block: 6.2; APJ ag: -1.8
